High-throughput results deposited in PubChem BioAssay by The Scripps Research Institute Molecular Screening Center.
PAFAH2 inh = PAFAH2 enzyme inhibitors, primary screen, biochemical, fluorescence polarization, human. Platelet-activating factor acetylhydrolase 2, cytoplasmic (Homo sapiens), Q99487. recombinant PAFAH2, FP-rhodamine activity probe. inhibition, % at 3.39 µM. 340,000 compounds, 0.99% hits. AID 492956, 2010;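 active = inhibition above the mean over all tested compounds plus 3 SD, cut at about 30% in these data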;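 also: inhibitors block probe labeling of enzyme so polarization drops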
PAFAH1B2 FP inh = PAFAH1B2 enzyme inhibitors, primary screen, biochemical, fluorescence polarization, human | Platelet-activating factor acetylhydrolase IB subunit alpha2 (Homo sapiens), P68402 | recombinant PAFAH1B2, FP-rhodamine activity probe | inhibition, % at 3.39 µM | 340,000 compounds, 1.2% hits;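 active = inhibition above the mean of all tested compounds plus 3 SD, cut at about 24% in these data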
Target sequence (P68402 whole entry, looked up): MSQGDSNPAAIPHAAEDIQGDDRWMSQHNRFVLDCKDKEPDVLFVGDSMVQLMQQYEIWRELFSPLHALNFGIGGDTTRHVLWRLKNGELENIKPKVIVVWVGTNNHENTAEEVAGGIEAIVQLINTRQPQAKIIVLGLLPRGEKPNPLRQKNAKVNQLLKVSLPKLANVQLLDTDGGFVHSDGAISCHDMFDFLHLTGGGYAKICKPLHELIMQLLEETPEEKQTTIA
ARFGAP1 inh = inhibitors of rat ARFGAP1 GAP activity, primary screen, biochemical, fluorescence polarization, GDP tracer | ADP-ribosylation factor GTPase-activating protein 1 (Rattus norvegicus), Q62848 | Arfgap1-stimulated ARF1 GTP hydrolysis, GDP FP detection | inhibition, % at 16.5 µM | 360,000 compounds, 0.26% hits;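 active = inhibition above a per-plate limit, mean inhibition of low control wells plus 3 SD, cut at about 25% in these data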
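System: truncated rat Arfgap1 GAP domain / Medium: HEPES-based buffer, pH 7.5 / Also added: N-terminally truncated human ARF1-GTP substrate / Incubation: enzyme reaction 120 min at 25 °C after 20 min preincubation / Measured by: FP of antibody-bound GDP Alexa 633 tracer, ex 620/em 688 nm / Replicates: singlicate, each compound tested once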
pPAFAH FP inh = pPAFAH enzyme inhibitors, primary screen, biochemical, fluorescence polarization, human. Platelet-activating factor acetylhydrolase (Homo sapiens), Q13093. recombinant pPAFAH, FP-rhodamine probe fluorescence polarization. inhibition, % at 3.39 µM. 330,000 compounds, 1.5% hits. AID 463082, 2010;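 active = inhibition above the mean inhibition across the screen plus 3 SD, cut at about 25% in these data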;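 also: inhibitors block binding of the rhodamine activity-based probe so polarization drops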
ASAP1 inh = inhibitors of human ASAP1 ArfGAP activity, primary screen, biochemical, fluorescence polarization | inhibition, % at 16.5 µM | 360,000 compounds, 0.19% hits | ASAP1-stimulated ARF1 GTP hydrolysis, GDP FP detection | AID 624377, 2012 | Arf-GAP with SH3 domain, ANK repeat and PH domain-containing protein 1 (Homo sapiens), …; in the data active = inhibition above about 25%
PAFAH1B3 inh = PAFAH1B3 enzyme inhibitors, primary screen, biochemical, fluorescence polarization, human. inhibition, % at 3.39 µM. 340,000 compounds, 0.28% hits. recombinant PAFAH1B3, FP-rhodamine probe. AID 492972, 2010. Platelet-activating factor acetylhydrolase IB subunit alpha1 (Homo sapiens), Q15102;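 active = inhibition above the screen-wide average of all tested compounds plus 3 SD, cut at about 25% in these data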
Target sequence (Q15102 whole entry, looked up): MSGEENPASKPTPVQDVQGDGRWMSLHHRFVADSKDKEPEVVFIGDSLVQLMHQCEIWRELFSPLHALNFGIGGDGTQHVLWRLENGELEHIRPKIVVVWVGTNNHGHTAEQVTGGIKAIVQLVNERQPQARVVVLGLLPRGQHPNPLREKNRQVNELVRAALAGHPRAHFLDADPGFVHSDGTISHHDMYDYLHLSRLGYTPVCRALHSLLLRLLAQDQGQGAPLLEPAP
Numbers stand for hits; n = inactive; x = no result given. Only some compounds are listed: those with a hit (about 2.7% of all), similar ones and a draw of the others.

SMILES	PAFAH2 inh	PAFAH1B2 FP inh	ARFGAP1 inh	pPAFAH FP inh	ASAP1 inh	PAFAH1B3 inh
Cc1cc2cc(C(c3nnnn3Cc3ccco3)N3CCc4ccccc43)c(=O)[nH]c2cc1C (stereo not drawn)	n	n	n	30	n	n
Nc1ncnc2c1C1(CCCCC1)Cc1ccccc1-2	n	n	n	n	n	n
Cc1ccccc1-c1ccccc1CN1[C@@H](C(C)C)COCCS1(=O)=O	n	n	n	n	n	n
CCCCN(CC)CCCNC(=O)c1cc2c(=O)[nH]c3ccccc3c2s1	n	n	n	n	n	n
O=C(NCC(=O)N1CCCCCCC1)c1ccc(Cl)c(Cl)c1	x	x	n	x	n	x
COc1ccc(-c2cccc3[nH]c4c(c23)CCN2C(=O)[C@H]3[C@H](C)ON(C)[C@H]3C[C@@H]42)cc1	x	x	n	x	n	x
CCc1nnc(NC(=O)CSc2sc3c(O)cc(=O)[nH]c3c2C#N)s1	n	n	n	31.8	n	n
O=C(NCc1ccco1)c1cc2c(s1)CSC2	x	x	x	27.8	x	x
O=C(CSc1nccn1-c1ccc(Cl)cc1)N1CCCc2ccccc21	n	25.4	n	n	n	n
CCCN(CCC)CCN1CCN(C(=O)[C@H](CCc2ccccc2)NC(=O)[C@H]2O[C@@H](n3cnc4c(N)ncnc43)[C@H](O)[C@@H]2O)CC1	x	x	n	x	n	x
CCCCNC(=O)C1CC(c2cccc(F)c2)=NO1 (stereo not drawn)	n	n	n	n	n	n
COc1ccc(/C=N/NC(=O)c2cccc(S(=O)(=O)N3CCCC3)c2)cc1O	n	n	n	n	n	n
CCCCC1=CC2=CC(=O)C(C)(O)C(=O)C2=CO1 (stereo not drawn)	x	x	x	41.4	x	x
COc1ccc(Cn2cc(CN3[C@@H](c4ccccc4)COc4cc(Br)ccc4S3(=O)=O)nn2)cc1	x	x	n	x	n	x
Cc1[nH]c2ccccc2c1C(=O)c1c(N)[nH]c(C(=O)c2ccc(Br)cc2)c1-c1ccc(Br)cc1	x	x	n	x	n	x
Cc1sc(N(C(=O)CCc2ccccc2)c2ccc(C(=O)O)cc2)nc1-c1ccccc1	n	34	n	25	n	n
C[C@@H]1CN([C@@H](C)CO)C(=O)CCCn2nncc2CO[C@@H]1CN(C)S(=O)(=O)c1cn(C)cn1	x	x	n	x	n	x
O=C(O)c1ccc(N/N=C/c2ccc(OC(=O)c3ccccc3Cl)cc2)cc1	n	n	n	26.9	n	n
O=C(COC(=O)c1ccc([N+](=O)[O-])s1)Nc1ccccc1	81.1	n	n	n	n	34.0
COC(=O)[C@]12C[C@H](CC(=O)NCCc3ccccc3OC)C(=O)N(CCC3=CCCCC3)C1=C[C@H](COCc1ccccc1)O[C@@H]2C	x	x	n	x	n	x
CN1C(=O)/C(=C/c2ccc(C(=O)Nc3ccc(O)cc3C(=O)O)cc2)SC1=S	n	n	n	30.0	n	n
O=C(O)c1ccc(Cl)c(S(=O)(=O)N(Cc2ccccc2)c2ccc(F)cc2)c1	n	33.0	n	n	n	n
O=C1OC(Nc2ncccn2)c2ccccc21 (stereo not drawn)	n	n	n	n	n	n
O=C(CSc1nc2ccccc2c(=O)[nH]1)c1ccc(O)c(O)c1	49	n	n	33	n	n
O=S(=O)(c1ccc(Cl)cc1)N1CCN(C(=S)Nc2ccccc2F)CC1	n	24.8	n	n	n	n
SMILES	PAFAH2 inh	PAFAH1B2 FP inh	ARFGAP1 inh	pPAFAH FP inh	ASAP1 inh	PAFAH1B3 inh
COc1ccccc1CNC(=O)COC(=O)C1CC1	n	n	n	n	n	n
O=C(O/N=C/c1ccc(Br)cc1)c1ccc(F)cc1	66.6	45.4	n	n	n	n
COc1cc(-c2nc(-c3ccc4c(c3)-c3ccccc3S4(=O)=O)c(-c3ccccc3)[nH]2)cc(OC)c1O	n	n	n	27	n	n
COc1ccc(CC(=O)c2c(O)cc(O)cc2O)cc1OC	n	n	n	25.0	n	n
COc1oc(C(=O)NC2CCCCC2)c(-c2ccc(Cl)cc2)c1S(=O)(=O)c1ccccc1	n	31.9	n	x	n	n
COC(=O)c1ccc(CC(=O)c2ccc(O)cc2O)o1	n	n	x	n	x	n
Cn1c(=O)n(CCOc2ccccc2Cl)c2ccccc21	n	n	n	n	n	n
Cc1cc(-c2nnc(SCC(=O)Nc3nc(-c4ccccc4)cs3)o2)no1	n	n	n	30.0	n	n
